The text below walks through data of ChEMBL document CHEMBL5223070, “Synthesis and optimisation of P3 substituted vinyl sulfone-based inhibitors as anti-trypanosomal agents” (Bioorg Med Chem, 2020).

In data set [1] the test system is Trypanosoma brucei brucei. The experiment in a line: Antitrypanosomal activity against Trypanosoma brucei brucei MIT measured after 6 hrs by Alamar blue cell viability assay. The data set is classed as functional, organism-based. In outline:
(§1)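 Bloodstream-form T. b. brucei MITat1.1 kept in log phase in antibiotic-free HMI-9 with 10% heat-inactivated FBS, 37 °C, 5% CO2. Seeded at 2 × 10⁵ cells/mL with 5 μM–100 pM compound or DMSO alone. Alamar Blue added at 6 h, total incubation 24 h. Absorbance read at 540 and 595 nm. Triplicate. EC50 by four-parameter variable-slope nonlinear regression.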
For orientation: Alamar Blue is a resazurin reagent that responds to reducing activity.

The test system of data set [2] is Trypanosoma brucei brucei. Briefly: Antitrypanosomal activity against Trypanosoma brucei brucei assessed as reduction in survival. The data set is classed as functional, organism-based. In outline: as §1
Data set [3] can be described thus: Growth inhibition of human HaCaT cells incubated for 24 hrs by MTT assay. The data set is classed as toxicity, cell-based. In a few lines:
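HaCaT cells (mycoplasma-tested) in DMEM with 10% fetal calf serum, seeded at 1x10⁵ cells/mL for 24 h, washed with PBS and then exposed to compound for 24 h. Controls were 0.1% v/v Triton X-100 and untreated cells. MTT (0.5 mg/mL) added for 3 h, formazan dissolved in DMSO and read at 590 nm. GI50 from log(inhibitor) vs normalised response. Triplicate wells, repeated on three separate days.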
In general terms: Tetrazolium dyes change colour on reduction, which living cells bring about.

In data set [4] the test system is HaCaT. The experiment in a line: Growth inhibition of human HaCaT cells assessed as reduction in cell viability at above 10 uM incubated for 24 hrs by MTT assay.
Data set [5] relates to HaCaT. The experiment in a line: Growth inhibition of human HaCaT cells assessed as LDH release at 100 uM incubated for 24 hrs by MTT assay. The format is toxicity, cell-based. In a few lines:
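HaCaT keratinocytes in DMEM with 10% fetal calf serum, seeded at 1x10⁵ cells/mL and grown 24 h. After a PBS wash, cells were exposed 24 h to compound at final 100 μM (from 10 mM DMSO stock, diluted in medium). Medium was then assayed for LDH release at 490/680 nm. Normalised to untreated cells and to lysis buffer (maximum release) as % cytotoxicity. Triplicate wells, three independent experiments.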
In general terms: LDH in the medium is a marker of cell lysis.

A value given as a limit tells only on which side of the number the result lay.

As a reminder, the EC50 is the concentration needed to bring the measured effect to its halfway point. Higher therefore signals lower potency in that assay. For orientation: IC50 means the concentration needed to halve the response being measured. By GI50 is commonly meant the concentration that inhibits growth by half. Higher therefore signals less potent growth inhibition.

`O=C(N[C@@H](Cc1ccccc1)C(=O)N[C@H](/C=C/S(=O)(=O)c1ccccc1)CCCCNS(=O)(=O)c1cccc2ccccc12)OCc1ccccc1` came in with an EC50 in data set [1] of 740 nM.

`O=C(N[C@H](/C=C/S(=O)(=O)c1ccccc1)CCCCNS(=O)(=O)c1cccc2ccccc12)[C@H](Cc1ccccc1)NC(=O)N1CCOCC1` registered an EC50 in data set [1] of 900 nM. On to `O=C(N[C@H](/C=C/S(=O)(=O)c1ccccc1)CCCCNS(=O)(=O)c1cccc2ccccc12)[C@H](Cc1ccccc1)n1cc(-c2ccccc2)nn1`, for which the EC50 in data set [1] was 1120 nM. On to `Cc1ccc(S(=O)(=O)N[C@@H](Cc2ccccc2)C(=O)N[C@H](/C=C/S(=O)(=O)c2ccccc2)CCCCNS(=O)(=O)c2cccc3ccccc23)cc1`, for which a half-maximal effect in data set [1] (EC50) was put at 990 nM. Turning to `CN1CCN(C(=O)N[C@@H](Cc2ccccc2)C(=O)N[C@H](/C=C/S(=O)(=O)c2ccccc2)CCCCNS(=O)(=O)c2cccc3ccccc23)CC1`, the EC50 in data set [1] is 1190 nM. Besides, the IC50 in data set [2] turned out to be 1180 nM. Besides, the GI50 at 24 h in data set [3] was determined as 28700 nM. For the same compound, the “growth inhibition (GI)” value in data set [4] is listed as “Toxic”; in data set [5], “Not Determined(Insoluble)”.

On to `[N-]=[N+]=N[C@@H](Cc1ccccc1)C(=O)N[C@H](/C=C/S(=O)(=O)c1ccccc1)CCCCNS(=O)(=O)c1cccc2ccccc12`, for which the EC50 in data set [1] was > 5000 nM. Take `N[C@@H](Cc1ccccc1)C(=O)N[C@H](/C=C/S(=O)(=O)c1ccccc1)CCCCNS(=O)(=O)c1cccc2ccccc12`: in data set [1], the EC50 is 3430 nM. On to `CC(C)(C)NC(=O)N[C@@H](Cc1ccccc1)C(=O)N[C@H](/C=C/S(=O)(=O)c1ccccc1)CCCCNS(=O)(=O)c1cccc2ccccc12`, for which the concentration giving a half-maximal response (EC50) in data set [1] is > 5000 nM.

In turn, `O=C(N[C@@H](Cc1ccccc1)C(=O)N[C@H](/C=C/S(=O)(=O)c1ccccc1)CCCCNS(=O)(=O)c1cccc2ccccc12)c1ccncc1` came in with an EC50 in data set [1] of 710 nM. This lies in the sub-micromolar range. Compound `CCCCCCc1cn([C@@H](Cc2ccccc2)C(=O)N[C@H](/C=C/S(=O)(=O)c2ccccc2)CCCCNS(=O)(=O)c2cccc3ccccc23)nn1` yielded an EC50 in data set [1] of 1050 nM.

`CCCCNC(=O)N[C@@H](Cc1ccccc1)C(=O)N[C@H](/C=C/S(=O)(=O)c1ccccc1)CCCCNS(=O)(=O)c1cccc2ccccc12` gave an EC50 in data set [1] of 640 nM.

`O=C1N[C@@H](CCCCNS(=O)(=O)c2cccc3ccccc23)[C@@H](CS(=O)(=O)c2ccccc2)N[C@H]1Cc1ccccc1`: the EC50 in data set [1] was > 5000 nM. For the compound `COc1cc(Br)c(S(=O)(=O)NCCCC[C@@H](/C=C/S(=O)(=O)c2ccccc2)NC(=O)[C@H](Cc2ccccc2)NC(=S)Nc2ccc(C(F)(F)F)cc2)cc1OC`, in data set [1], the EC50 amounted to 390 nM. For the same compound, the IC50 in data set [2] was found to be 410 nM. Further, the figures for the “growth inhibition (GI)” value in data set [4] and in data set [5] were “Toxic” and “Not Determined(Insoluble)”, respectively.

For `O=C(N[C@@H](Cc1ccccc1)C(=O)N[C@H](/C=C/S(=O)(=O)c1ccccc1)CCCCNS(=O)(=O)c1cccc2ccccc12)c1ccc(C(F)(F)F)cc1`, a half-maximal effect in data set [1] (EC50) was put at 240 nM. Moreover, the IC50 in data set [2] came to 242 nM. In addition, the figures for the “growth inhibition (GI)” value in data set [4] and in data set [5] were “Toxic” and “Not Determined(Insoluble)”, respectively. For `O=C(Nc1ccccc1)N[C@@H](Cc1ccccc1)C(=O)N[C@H](/C=C/S(=O)(=O)c1ccccc1)CCCCNS(=O)(=O)c1cccc2ccccc12`, in that order: 150 nM, 144 nM, “Toxic” and “Not Determined(Insoluble)”. Regarding `O=C(Cc1ccc2c(c1)OCO2)N[C@@H](Cc1ccccc1)C(=O)N[C@H](/C=C/S(=O)(=O)c1ccccc1)CCCCNS(=O)(=O)c1cccc2ccccc12`, the EC50 in data set [1] came to 800 nM.

Turning to `O=C(N[C@H](/C=C/S(=O)(=O)c1ccccc1)CCCCNS(=O)(=O)c1cccc2ccccc12)[C@H](Cc1ccccc1)NC(=S)Nc1ccccc1`, the EC50 in data set [1] amounted to 480 nM. In data set [1], `O=C(N[C@H](/C=C/S(=O)(=O)c1ccccc1)CCCCNS(=O)(=O)c1cccc2ccccc12)[C@H](Cc1ccccc1)NC(=S)Nc1ccc(C(F)(F)F)cc1` had a concentration for a half-maximal effect (EC50) of 220 nM. In data set [2], the IC50 came out at 220 nM. For the same compound, the “growth inhibition (GI)” value was “Toxic” in data set [4] and “Not Determined(Insoluble)” in data set [5].
